# Assay results taken from ChEMBL document CHEMBL4715683, “Discovery and characterization of a novel peptide inhibitor against influenza neuraminidase” (RSC Med Chem, 2020).
# Calls of active or inactive are those of the source. No cut-off for these calls is given here.
# Tests used:
# [1] = test system: Influenza A virus; assay: Antiviral activity against Influenza A virus (H1N1) infected in dog MDCK cells assessed as inhibition of virus-induced cytopathic effect treated 1 hr post infection and measured after 48 hrs by CCK-8 assay; type: functional, organism-based
# [2] = Hemolytic activity in rabbit red blood cells incubated for 60 mins; type: ADME, cell-based, Oryctolagus cuniculus, Erythrocyte; conditions: red blood cells (erythrocytes)
# Outline: (§1)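 Fibrinogen-free rabbit blood was mixed with 0.9% saline and centrifuged to give a 2% red cell suspension. Peptide solutions were combined with the suspension, kept 60 min at 37 °C and centrifuged. Supernatant OD600 gave hemolysis, and HC50 is the 50% hemolytic concentration.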
# [3] = Inhibition of Influenza A virus (H1N1) neuraminidase using 4-MU-NANA as substrate preincubated for 1 hr followed by substrate addition and measured after 18 hrs by fluorescence method
# Outline: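 Peptide dilutions were preincubated with diluted H1N1 virus for 1 h at 37 °C. 4-MU-NANA was then added and reactions ran 18 h at 37 °C. Released 4-methylumbelliferone was read by fluorescence (Ex 355/Em 460). IC50 is the peptide concentration reducing neuraminidase activity by 50%.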
# [4] = test system: Influenza A virus; assay: Antiviral activity against Influenza A virus H5N1 infected in dog MDCK cells assessed as inhibition of virus-induced cytopathic effect treated 1 hr post infection and measured after 48 hrs by CCK-8 assay; type: functional, organism-based
# [5] = Binding affinity to influenza neuraminidase incubated for 2 hrs by ELISA; set-up: species or system Influenza A virus
# Outline: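 His-tagged neuraminidase expressed in E. coli BL21 and Ni-affinity purified was immobilised and blocked with BSA. Biotinylated peptides at varied concentrations were bound at 37 °C for 2 h, followed by streptavidin-HRP for 1 h and HRP substrate for 15 min, then OD450. Kd came from fitting background-subtracted absorbance against peptide concentration.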
# [6] = test system: HEK-293T; assay: Cytotoxicity against human HEK293T cells at 50 uM incubated for 48 hrs by CCK-8 assay; type: cell-based
# Outline: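 HEK 293T cells were seeded at 5000 per well in DMEM with 10% FBS. Peptides were added at 0.78 to 50 μM for 48 h, and viability was read by CCK-8.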
# [7] = test system: Erythrocyte; assay: Hemolytic activity in rabbit red blood cells at 100 uM incubated for 60 mins; type: ADME, cell-based, Oryctolagus cuniculus; conditions: 1 h; outline: as §1
# [8] = test system: Influenza A virus; assay: Antiviral activity against Influenza A virus (H1N1) infected in BALB/c mouse assessed as reduction in lung index at 1 mg/kg/day, iv administered for 7 days and measured after 15 days; type: functional, organism-based; conditions: time 7.0 day
# [9] = […] assessed as compound remaining after 18 hrs by RP-HPLC analysis; type: ADME, cell-free; conditions: human, plasma
# [10] = test system: Influenza A virus; assay: Antiviral activity against Influenza A virus (H1N1) infected in BALB/c mouse assessed as decrease in IL6 expression at 1 mg/kg/day, iv measured on day 2 and day 4 by ELISA; type: functional, organism-based; conditions: time 2-4 day
# Outline: (§2)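 Balb/c mice were infected with H1N1 and treated iv once daily for seven days (peptide 1 mg kg−1 per day, starting 4 h post-inoculation), with PBS control and healthy groups. Serum was taken on days 2 and 4 post-inoculation. TNF-α, IL-6 and IFN-γ were measured by ELISA at A450. n = 6; Student's t test against the normal group.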
# [11] = test system: Influenza A virus; assay: Antiviral activity against Influenza A virus (H1N1) infected in BALB/c mouse assessed as decrease in INFgamma expression at 1 mg/kg/day, iv measured on day 2 and day 4 by ELISA; type: functional, organism-based; conditions: time 2-4 day; outline: as §2
# [12] = test system: Influenza A virus; assay: Antiviral activity against Influenza A virus (H1N1) infected in BALB/c mouse assessed as decrease in TNF-alpha expression at 1 mg/kg/day, iv measured on day 2 and day 4 by ELISA; type: functional, organism-based; conditions: time 2-4 day; outline: as §2
# [13] = test system: Influenza A virus; assay: Antiviral activity against Influenza A virus (H1N1) infected in BALB/c mouse assessed as recovery of normal body weight at 1 mg/kg/day, iv measured after 6 days; type: functional, organism-based; conditions: time 6.0 day
# Outline: (§3)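 Six-week-old male Balb/c mice, randomised into normal, PBS control and treated groups. Dosing began 4 h after H1N1 inoculation: peptide at 1 mg kg−1 per day or oseltamivir carboxylate at 50 mg kg−1 per day, iv once daily for seven days. Body weight and mortality were followed for 15 consecutive days; n = 6.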
# [14] = Drug uptake in human HEK293T cells at 2 uM measured upto 12 hrs by using rhodamine-labeled peptide by flow cytometric analysis; type: ADME, cell-based; conditions: hek-293t
# Outline: (§4)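 HEK 293T cells were given rhodamine-labelled peptides at 2 μM and sampled at 2, 4, 8 and 12 h. Cells were PBS-washed, fixed in 4% paraformaldehyde and DAPI-stained, then examined by laser scanning confocal microscopy and by FACS.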
# [15] = Drug uptake in human HEK293T cells at 2 uM measured upto 12 hrs by using rhodamine-labeled peptide by DAPI staining based laser scanning confocal microscopic analysis; type: ADME, cell-based; conditions: hek-293t; outline: as §4
# [16] = Drug uptake in human HEK293T cells at 2 uM incubated for 12 hrs by HPLC analysis; type: ADME, cell-based; conditions: hek-293t
# Outline: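 HEK 293T cells were exposed to peptide at 2 μM for 12 h, washed twice with PBS and lysed; proteins were precipitated. Peptide was read by HPLC on a C18 column with 0.1% TFA in water and 0.1% TFA in 80% acetonitrile, gradient 14–34% B over 0–20 min, 1 mL min−1.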
# [17] = test system: Influenza A virus; assay: Antiviral activity against Influenza A virus (H1N1) infected in BALB/c mouse assessed as animal survival rate at 50 mg/kg/day, iv administered for 7 days and monitored for 15 days relative to control; type: functional; conditions: time 7 day; outline: as §3
# [18] = test system: Influenza A virus (H1N1); assay: Inhibition of Influenza A virus (H1N1) neuraminidase at 25 uM using 4-MU-NANA as substrate after 60 mins by fluorescence method relative to control
# Outline: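 Time-course format: neuraminidase incubated with peptide (25 μM) in the presence of 4-MU-NANA substrate for up to 180 min. Fluorescence intensity read at successive time points and expressed as inhibition ratio. Mean ± SD, n = 6.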
# [19] = test system: Influenza A virus; assay: Antiviral activity against Influenza A virus (H1N1) infected in BALB/c mouse assessed as animal survival rate at 1 mg/kg/day, iv administered for 7 days and monitored for 15 days relative to control; type: functional; conditions: time 7 day; outline: as §3
smiles,measurement,setting,value
C[C@H](NC(=O)[C@@H]1CCCN1C(=O)[C@H](CCCCN)NC(=O)[C@@H](CCCNC(=N)N)NC(=O)[C@H](Cc1c[nH]cn1)NC(=O)CN)C(=O)N[C@@H](CCC(N)=O)C(=O)N1CCC[C@H]1C(=O)O,IC50,[1],28.4 µM
same,HC50 at 1 h,[2],25 µM
same,IC50,[3],< 25 µM
same,IC50,[4],31.3 µM
CC(C)C[C@H](NC(=O)[C@@H](CCCNC(=N)N)NC(=O)[C@H](CCCCN)NC(=O)[C@H](N)Cc1c[nH]c2ccccc12)C(=O)N[C@@H](Cc1c[nH]cn1)C(=O)N[C@@H](Cc1c[nH]cn1)C(=O)N[C@@H](CCCCN)C(=O)N1CCC[C@H]1C(=O)N[C@@H](C)C(=O)O,IC50,[1],16 µM
same,Kd,[5],0.019 µM
same,HC50 at 1 h,[2],25 µM
same,Activity,[6],Non-Toxic
same,IC50,[3],< 25 µM
same,IC50,[4],17.9 µM
same,Activity,[7],Non-Toxic
C[C@H](NC(=O)[C@@H](NC(=O)[C@H](CCCCN)NC(=O)[C@@H](Cc1c[nH]cn1)NC(=O)[C@@H](CC(=O)O)NC(=O)[C@@H](N)CC(=O)O)[C@@H](C)O)C(=O)N[C@@H](Cc1c[nH]cn1)C(=O)N[C@@H](CCC(N)=O)C(=O)O,IC50,[1],28.4 µM
same,Kd,[5],0.0386 µM
same,HC50 at 1 h,[2],25 µM
same,IC50,[4],48.2 µM
C[C@H](NC(=O)[C@@H]1CCCN1C(=O)[C@H](CCCCN)NC(=O)[C@H](CCC(=O)O)NC(=O)[C@@H](CCC(=O)O)NC(=O)[C@H](N)CCC(=O)O)C(=O)N[C@@H](CCC(N)=O)C(=O)N1CCC[C@H]1C(=O)O,IC50,[1],36.1 µM
same,HC50 at 1 h,[2],25 µM
same,IC50,[4],64.3 µM
C[C@H](NC(=O)[C@@H](NC(=O)[C@H](CCCCN)NC(=O)[C@H](Cc1c[nH]cn1)NC(=O)[C@H](Cc1ccccc1)NC(=O)[C@H](CCC(=O)O)NC(=O)[C@H](N)CCCCN)[C@@H](C)O)C(=O)N[C@@H](CCC(N)=O)C(=O)N1CCC[C@H]1C(=O)O,IC50,[1],16.6 µM
same,Kd,[5],0.0286 µM
same,HC50 at 1 h,[2],25 µM
same,IC50,[3],< 25 µM
same,IC50,[4],25.4 µM
C[C@H](NC(=O)[C@@H]1CCCN1C(=O)[C@H](CCCCN)NC(=O)[C@H](CCCNC(=N)N)NC(=O)[C@@H](Cc1c[nH]c2ccccc12)NC(=O)CN)C(=O)N[C@@H](CCC(N)=O)C(=O)N1CCC[C@H]1C(=O)O,Activity,[8],Active
same,IC50,[1],36 µM
same,Stabilty,[9],Stable
same,Kd,[5],0.0277 µM
same,Activity,[10],Active
same,HC50 at 1 h,[2],25 µM
same,Activity,[6],Non-Toxic
same,Activity,[11],Active
same,Activity,[12],Active
same,IC50,[4],27.5 µM
same,Activity,[7],Non-Toxic
same,Activity,[13],Active
same,Drug uptake,[14],Active
same,Drug uptake,[15],Active
same,Drug uptake,[16],Active
CC(C)C[C@H](NC(=O)[C@@H]1CCCN1C(=O)[C@H](CCCNC(=N)N)NC(=O)[C@@H](CCCNC(=N)N)NC(=O)[C@@H](CCCNC(=N)N)NC(=O)[C@H](N)Cc1ccccc1)C(=O)N[C@@H](CCCNC(=N)N)C(=O)N[C@@H](C)C(=O)O,IC50,[1],22.7 µM
same,HC50 at 1 h,[2],25 µM
same,Activity,[6],Non-Toxic
same,IC50,[4],50.2 µM
same,Activity,[7],Non-Toxic
CSCC[C@H](NC(=O)[C@@H](NC(=O)[C@@H](CCCNC(=N)N)NC(=O)[C@@H](Cc1ccccc1)NC(=O)[C@H](N)CCC(=O)O)[C@@H](C)O)C(=O)N[C@H](C(=O)N[C@@H](Cc1c[nH]cn1)C(=O)N1CCC[C@H]1C(=O)N[C@@H](CCCCN)C(=O)O)C(C)C,IC50,[1],15.7 µM
same,Kd,[5],0.0203 µM
same,HC50 at 1 h,[2],25 µM
same,Activity,[6],Non-Toxic
same,IC50,[4],23.8 µM
same,Activity,[7],Non-Toxic
CCC(CC)O[C@@H]1C=C(C(=O)O)C[C@H](N)[C@H]1NC(C)=O [OSELTAMIVIR CARBOXYLATE],IC50,[1],0.0113 µM
same,Activity,[17],100%
same,IC50,[4],0.0056 µM
C[C@H](NC(=O)[C@H](CCC(N)=O)NC(=O)[C@H](C)NC(=O)[C@H](Cc1c[nH]cn1)NC(=O)[C@H](CCCCN)NC(=O)[C@H](CCCNC(=N)N)NC(=O)[C@@H](CC(=O)O)NC(=O)[C@H](N)CCC(=O)O)C(=O)O,IC50,[1],3.08 µM
same,Kd,[5],0.0366 µM
same,HC50 at 1 h,[2],25 µM
same,IC50,[3],< 25 µM
same,IC50,[4],3.32 µM
C[C@H](NC(=O)[C@@H]1CCCN1C(=O)[C@H](CCCCN)NC(=O)[C@@H](CCCNC(=N)N)NC(=O)[C@@H](CCCNC(=N)N)NC(=O)[C@H](N)CCC(=O)O)C(=O)N[C@@H](CCC(N)=O)C(=O)N1CCC[C@H]1C(=O)O,Activity,[8],Active
same,IC50,[1],2.26 µM
same,Stabilty,[9],Stable
same,Kd,[5],0.011 µM
same,Activity,[10],Active
same,HC50 at 1 h,[2],25 µM
same,Activity,[6],Non-Toxic
same,Activity,[11],Active
same,IC50,[3],4.25 µM
same,Activity,[12],Active
same,IC50,[4],1.46 µM
same,Activity,[7],Non-Toxic
same,inhibition,[18],100%
same,Activity,[13],Active
same,Drug uptake,[14],Active
same,Drug uptake,[15],Active
same,Drug uptake,[16],Active
same,Activity,[19],90%
